Source: PubChem (several laboratories)
NR2E3 ag-1: inhibitors of NR2E3-RetCOR corepressor binding, primary screen, NR2E3 agonist project, biochemical, TR-FRET, GST-NR2E3, biotin-RetCOR; hit rate 0.12% among 320,000; inhibition of corepressor binding, % at 4.78 µM; AID 2300, 2010; Photoreceptor-specific nuclear receptor (Homo sapiens), Q9Y5X4; 1536-well;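 active = percent inhibition above the cutoff of mean plus 3 SD of all tested compounds, set per screening campaign, cut at about 20% in these data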;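 note: 0% = DMSO wells and 100% = biotin wells as full block of FRET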
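System: GST-NR2E3 and biotin-RetCOR proteins; probe or stimulus: 7 nM biotin-RetCOR; doses: compound at 4.8 µM, single dose; schedule: Compound–protein incubation for 5 h at 4 °C; detection: time-resolved FRET; read-out: percent inhibition; controls: biotin wells as high control, 0.6% DMSO wells as low control; format: 1536-well plates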
DAX1 inh-1: DAX1 (NR0B1) inhibitors on StAR promoter, primary screen, cell-based, luminescence, SF-1 (NR5A1), full-length DAX-1. inhibition, % at 6.8 µM. HEK293T StAR-luciferase reporter, SF-1/DAX-1 repression relief. hit rate 1.1% among 370,000. AID 652010, 2013;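 active = inhibition above the mean over all tested compounds plus 3 SD, cut at about 3.6% in these data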;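 note: 0% = DAX-1 cells with DMSO and 100% = cells lacking DAX-1 with DMSO; higher inhibition means more luminescence from relief of DAX-1 repression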
SMARCA2 act: SMARCA2 (BRM) function activators, primary screen, cell-based, luminescence, high throughput; MG213 cells, MMTV-luciferase reporter, dexamethasone, overnight; activation, % at 9.1 µM; hit rate 1% among 370,000; in the data active = activation above about 7.8%;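 note: 0% = vehicle wells and 100% = reference activator wells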
NR2E3 ag-2: NR2E3 agonists in two-hybrid cells, primary screen, cell-based, luminescence, CHO-S, Gal4-NCOR/VP16-NR2E3; hit rate 0.35% among 360,000; inhibition of corepressor binding, % at 3.98 µM; AID 602229, 2012; luciferase;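 active = inhibition above the mean of all tested compounds plus 3 SD, cut at about 70% in these data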;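 note: 0% = DMSO with NR2E3 transfected cells and 100% = cells lacking NR2E3 construct; higher means lower luciferase signal from less NR2E3 corepressor binding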
DAX1 inh-2: DAX1 (NR0B1) inhibitors, primary screen, cell-based, HEK293, Gal4-DAX1, luciferase luminescence | Nuclear receptor subfamily 0 group B member 1 (Homo sapiens), P51843 | HEK293 Gal4-DAX1 luciferase reporter | inhibition, % at 6.75 µM | hit rate 0.99% among 340,000;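 active = inhibition above the mean over all tested compounds plus 3 SD, cut at about 4.2% in these data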;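 note: 0% = DAX1-transfected cells with DMSO and 100% = empty-vector control cells with DMSO; inhibition shows as a rise in luminescence from relieved DAX1 repression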
Target sequence (P51843 207-470 limits assumed): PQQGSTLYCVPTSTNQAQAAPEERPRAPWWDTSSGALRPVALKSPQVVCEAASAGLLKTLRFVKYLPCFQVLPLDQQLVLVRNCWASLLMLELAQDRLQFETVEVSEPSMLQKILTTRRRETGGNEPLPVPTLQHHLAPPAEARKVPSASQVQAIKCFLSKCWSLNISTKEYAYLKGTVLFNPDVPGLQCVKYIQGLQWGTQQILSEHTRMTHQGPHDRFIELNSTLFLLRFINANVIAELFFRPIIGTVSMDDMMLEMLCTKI
JMJD2C inh: inhibitors of GASC-1 histone demethylase, primary screen, biochemical, fluorescence, DELFIA europium. GST-JMJD2C(1-420) H3K9me3 demethylation. inhibition, % at 2.35 µM. hit rate 0.069% among 330,000. AID 2099, 2009;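 active = more than half of a compound's replicate wells show inhibition beyond 50%, single wells judged on their own value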;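 note: signal counts dimethyl H3K9 product captured on neutravidin plate; 0% = median of DMSO wells and 100% = 0.3 times that DMSO median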
Starred values were filed as active, the others as inactive; ? = inconclusive; · = no result given. This is a sample that favours compounds with a hit; in the whole collection about 3.2% have one here.

SMILES	NR2E3 ag-1	DAX1 inh-1	SMARCA2 act	NR2E3 ag-2	DAX1 inh-2	JMJD2C inh
O=C(Nc1ccccc1)N1CCc2ccccc2C1	0	1	8	-118	2	5
Cc1cccnc1CCNC(=O)CCc1nnc(CCc2ccccc2)o1	-1	-1	-4	-26	4.7*	11
C/C(=N\Nc1ccc(Cl)cc1)c1ccncc1	0	0	2	12	1	1
CCCC(=O)N1CCC[C@]2(CC[C@H](CCC(=O)OCC)O2)C1	·	-1	1	·	·	·
Cc1ccc(C)c(NC(=O)c2cc(-c3cccnc3)nc3ccccc23)c1	9	1	-2	-6	6.3*	-6
CCn1c(=O)n(CC(=O)N2CCN(c3ccc(F)cc3)CC2)c(=O)c2ccccc21	·	0	-4	·	·	·
COc1cccc(CNC(=O)C2CCN(c3nc(OC)nc(OC)n3)CC2)c1	·	-1	-7	·	·	·
COc1ccc2c(c1)CCc1c(C(=O)NCC(C)C)noc1-2	3	3	-1	-84	5.6*	-1
COc1cccc(-c2cn3nc(C)c(C)nc3n2)c1	-1	2	5	-150	1	0
O=C(Nc1ccc2c(c1)OCO2)c1ccc(Br)s1	-8	4.3*	6	-79	2	6
O=C(/C=C/c1ccc([N+](=O)[O-])cc1)N1CCN(c2ccccc2F)CC1	-2	1	5	12	5.2*	-26
C=CCn1c(-c2ccc(Cl)cc2)c[nH]c1=S	1	-2	-8	-10	-1	-3
FC(F)(F)c1cccc(OCc2noc(-c3ccsc3)n2)c1	-1	0	3	35	5.5*	2
O=C(/C=C/c1cccs1)N1CCN(c2ccccc2F)CC1	2	0	0	-26	1	6
CCCCN(C)CCNC(=O)c1ccc(Cn2c(=S)[nH]c3ccc(Br)cc3c2=O)cc1	0	4.0*	0	24	0	2
CCCCN(C)c1nc(C)nc2c1nnn2Cc1ccccc1	·	-2	-2	·	·	·
O=C(NC(=S)Nc1ccc(CN2CCOCC2)cc1)c1cccc([N+](=O)[O-])c1	-1	0	-3	4	0	-1
O=C(CN1C(=O)c2ccccc2C1=O)NC1CCS(=O)(=O)C1 (stereo not drawn)	·	2	0	-15	0	·
COc1cc2ccccc2cc1C(=O)Nc1ccc(O)cc1	2	2	-1	-101	4.4*	-7
CCCCN1CCS(=O)(=O)N(Cc2cn(Cc3cccc(Cl)c3)nn2)C(C(=O)OC)C1 (stereo not drawn)	·	-1	-2	·	·	·
Cc1ccccc1N1CCN(C2CCCN(C(=O)c3cc[n+]([O-])cc3)C2)CC1 (stereo not drawn)	2	-1	2	-24	0	-4
CC(=O)CC[C@@H]1CC[C@]2(CCCN(C(=O)c3ccco3)C2)O1	·	0	-2	·	·	·
CCc1ccc(CCNC(=O)OC2CCC23CCC(c2ccccc2)CC3)cc1 (stereo not drawn)	·	-1	-1	·	·	·
COc1ccc(OCc2cc(C(=O)N3CCCCCCC3)no2)c(Cl)c1	1	2	1	-36	2	7
Cc1occc1C(=O)N/N=C/c1ccc(N(C)C)cc1	-2	3	3	-124	-2	28
SMILES	NR2E3 ag-1	DAX1 inh-1	SMARCA2 act	NR2E3 ag-2	DAX1 inh-2	JMJD2C inh
O=C(O)c1cccc(-c2nnn(Cc3ccccc3Cl)n2)c1	-4	4.4*	3	-201	-4	6
O=C(O)c1ccc(C#Cc2cccc(F)c2)cn1	·	-1	-5	·	·	·
CN1Cc2c(N3CCOCC3)nc3sc(C#N)c(N)c3c2CC1(C)C	1	1	0	-22	5.4*	-20
CCOC(=O)[C@]12CCCCC/C=C\1N(CCc1ccc(Cl)cc1)C(=O)[C@H]2CC(=O)NCc1ccccc1	·	1	-5	·	·	·
Cc1cc2nc(-c3ccc(NC(=O)C(C)C)cc3)oc2cc1C	0	3.7*	7	-127	1	2
O=c1cc(-c2ccccc2)oc2cccc(O)c12	·	1	0	-28	4.9*	·
c1ccc2c(c1)oc1c(NCCCn3ccnc3)ncnc12	0	0	0	-28	0	5
COc1ccc(-c2cc(=O)c3ccccc3o2)cc1	1	4	6	-118	8.4*	?
Cc1occc1C(=O)Nc1ccc2ccccc2c1	0	2	7	-137	4.4*	3
O=[N+]([O-])c1cc(Cl)c2cccnc2c1O	0	0	-3	102*	0	1
COc1cccc2c(=O)c3ccccc3oc12	-1	1	7	-34	4.5*	-5
CCOc1ccc2nc(NS(=O)(=O)Cc3ccccc3)sc2c1	1	-1	5	-91	10*	-5
CN(C)c1cccc(/C=C2\CC3(OC(=O)c4ccc(F)cc4)CCCN2C3)c1 (stereo not drawn)	·	1	-1	·	·	·
c1ccn2cc(CSc3nnc4ccccn34)nc2c1	5	3.8*	7	-60	3	8
CCc1ccc(O)c(-c2cc(C(=O)Nc3cccnc3)[nH]n2)c1	-3	3.8*	4	23	1	-7
CC(=O)N1CCCN(C(=O)CN2C(=O)CC(C)(C)S(=O)(=O)c3ccccc32)CC1	·	1	2	·	·	·
COC(=O)C1CN(C(=O)c2ccc(OC(F)F)cc2)c2ccccc2O1 (stereo not drawn)	-2	0	-4	-16	4.3*	4
O=C(Nc1nc(-c2ccccn2)cs1)c1ccc2c(c1)OCCO2	2	3.8*	4	-144	1	-22
CC1CCCCN1C(=O)COC(=O)c1cc(Cl)c2c(c1)OCO2 (stereo not drawn)	·	3.7*	2	-38	3	·
COc1cc(C=Nn2c(-c3cc(C)[nH]n3)n[nH]c2=S)cc(Br)c1O	·	0	-4	·	·	·
COc1ccc(-c2nnc(SCC(=O)Nc3ccccc3OC)o2)cc1	-1	4.3*	4	-46	2	-19
